Values after ≈ are worked out from the molar mass of the structure shown. Values joined by “and” are separate entries in the source; they are usually repeats but may differ in a detail not shown here. Equal entries are not always repeated. “Also recorded” adds a separate entry of the source. Where two headings read alike, the source gives them in different places.
Experiments:
[1] = system: solid Ehrlich carcinoma cells; assay: In vivo solid Ehrlich carcinoma
MCF-7 cells [2] = assay: MTT cytotoxicity assay, MCF-7 cells; assay type: cell-based; details: for IC50: Homo sapiens; for cytotoxicity in words: against MCF-7 and HepG2 cells
Procedure, shortened: (§1)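 Cells grown in medium with 10% FBS and 1% penicillin-streptomycin under CO2 at 37 °C and seeded at 5 × 10^4 per well. They were exposed to the test compound at 0.01, 0.1, 1, 10 and 100 μM, and viability was read by MTT absorbance as percent of control. IC50 came from dose-response curves, averaged over three independent trials.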

EGFR = EGFR (Homo sapiens, UniProt P00533); assay: EGFR enzyme inhibition; assay type: biochemical
Sequence of EGFR (P00533 25-1210): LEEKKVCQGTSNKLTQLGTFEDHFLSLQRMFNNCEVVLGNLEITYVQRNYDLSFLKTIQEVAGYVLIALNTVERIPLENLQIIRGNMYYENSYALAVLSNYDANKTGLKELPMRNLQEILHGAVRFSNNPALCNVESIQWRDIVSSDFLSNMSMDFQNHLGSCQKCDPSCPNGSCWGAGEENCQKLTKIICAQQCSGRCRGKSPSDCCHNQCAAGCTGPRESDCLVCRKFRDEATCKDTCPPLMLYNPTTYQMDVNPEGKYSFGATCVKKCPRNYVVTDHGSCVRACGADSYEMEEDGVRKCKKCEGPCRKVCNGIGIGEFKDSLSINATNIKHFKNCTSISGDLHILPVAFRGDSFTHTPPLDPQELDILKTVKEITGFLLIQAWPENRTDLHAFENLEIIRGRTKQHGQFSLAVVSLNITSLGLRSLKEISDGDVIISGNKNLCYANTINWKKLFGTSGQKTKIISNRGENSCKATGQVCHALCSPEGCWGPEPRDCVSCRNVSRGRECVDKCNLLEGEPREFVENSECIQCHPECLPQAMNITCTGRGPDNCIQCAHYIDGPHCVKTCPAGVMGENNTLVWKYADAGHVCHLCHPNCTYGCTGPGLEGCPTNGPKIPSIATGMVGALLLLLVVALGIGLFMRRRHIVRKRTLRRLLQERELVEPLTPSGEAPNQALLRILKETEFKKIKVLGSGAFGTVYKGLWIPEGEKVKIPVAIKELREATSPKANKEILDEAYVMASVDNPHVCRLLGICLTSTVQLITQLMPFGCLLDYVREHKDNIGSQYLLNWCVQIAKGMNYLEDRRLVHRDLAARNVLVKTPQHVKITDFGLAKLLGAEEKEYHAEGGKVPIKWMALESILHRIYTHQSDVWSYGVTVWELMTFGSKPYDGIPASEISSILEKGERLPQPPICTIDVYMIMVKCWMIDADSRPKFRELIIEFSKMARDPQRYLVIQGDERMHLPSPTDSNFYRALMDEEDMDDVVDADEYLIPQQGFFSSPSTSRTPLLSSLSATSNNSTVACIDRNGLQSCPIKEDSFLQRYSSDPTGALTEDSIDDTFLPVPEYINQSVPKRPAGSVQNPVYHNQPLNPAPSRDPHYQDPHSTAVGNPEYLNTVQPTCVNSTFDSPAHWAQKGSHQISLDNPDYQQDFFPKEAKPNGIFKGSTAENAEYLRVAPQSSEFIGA

HepG2 cells [3] = assay: Annexin V/PI apoptosis-necrosis assessment, HepG2; assay type: cell-based; details: HepG2, IC50 dose, 48 h
PARP-1 = PARP-1 (Homo sapiens, UniProt P09874); assay: PARP-1 enzyme inhibition; assay type: biochemical
Sequence of PARP-1 (P09874 whole entry): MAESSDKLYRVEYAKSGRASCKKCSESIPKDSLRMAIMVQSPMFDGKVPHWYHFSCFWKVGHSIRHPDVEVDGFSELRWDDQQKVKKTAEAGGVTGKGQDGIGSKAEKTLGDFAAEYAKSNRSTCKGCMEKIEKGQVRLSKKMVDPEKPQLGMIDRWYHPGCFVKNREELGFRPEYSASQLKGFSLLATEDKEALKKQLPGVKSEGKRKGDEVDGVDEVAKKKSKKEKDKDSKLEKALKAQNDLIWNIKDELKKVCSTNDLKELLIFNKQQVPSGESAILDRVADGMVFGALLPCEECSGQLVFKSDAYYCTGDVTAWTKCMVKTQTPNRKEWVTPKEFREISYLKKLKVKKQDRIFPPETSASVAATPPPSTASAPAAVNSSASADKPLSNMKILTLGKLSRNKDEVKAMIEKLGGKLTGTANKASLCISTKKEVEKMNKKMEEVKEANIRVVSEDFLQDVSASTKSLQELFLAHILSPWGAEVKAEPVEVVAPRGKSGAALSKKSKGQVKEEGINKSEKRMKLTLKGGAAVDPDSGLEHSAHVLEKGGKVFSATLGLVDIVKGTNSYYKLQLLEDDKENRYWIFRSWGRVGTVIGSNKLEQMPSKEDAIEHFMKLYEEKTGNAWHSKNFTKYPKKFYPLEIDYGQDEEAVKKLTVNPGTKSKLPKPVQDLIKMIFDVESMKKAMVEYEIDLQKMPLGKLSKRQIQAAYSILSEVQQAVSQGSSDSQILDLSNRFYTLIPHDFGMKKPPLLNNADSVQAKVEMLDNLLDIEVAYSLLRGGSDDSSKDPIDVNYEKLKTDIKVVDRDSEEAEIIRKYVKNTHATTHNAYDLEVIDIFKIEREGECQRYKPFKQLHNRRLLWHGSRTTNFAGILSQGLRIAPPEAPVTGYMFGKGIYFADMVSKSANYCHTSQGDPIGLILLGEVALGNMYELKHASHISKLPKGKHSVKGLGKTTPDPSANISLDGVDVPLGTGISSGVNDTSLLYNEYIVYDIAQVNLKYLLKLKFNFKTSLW

MCF-7 cells [4] = assay: Annexin V/PI apoptosis-necrosis assessment, MCF-7; assay type: cell-based; details: MCF-7, IC50 dose, 48 h
HepG2 cells [5] = assay: Cell cycle analysis; assay type: cell-based
Procedure, shortened: (§2)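 DNA content of untreated and treated cells was measured by flow cytometry as histograms. The percentage of cells in each cycle phase was compared before and after 48 h exposure.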

[6] = system: normal cell lines MCF-10A and THLE2; assay: MTT assay on normal breast; assay type: cell-based
Procedure, shortened: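 Normal breast MCF-10A and normal liver THLE2 cells, cultured with 10% FBS and 1% penicillin-streptomycin under CO2 at 37 °C. They were seeded at 5 × 10^4 per well and treated with the test compound at 0.01–100 μM. MTT absorbance gave percent viability versus untreated control.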

MCF-7 cells [7] = assay: Cell cycle analysis; assay type: cell-based
Procedure, shortened: as §2

HepG2 cells [8] = assay: MTT cytotoxicity assay, HepG2 cells; assay type: cell-based; details: Homo sapiens, HepG2, read-out: IC50 (HepG2)
Procedure, shortened: as §1

MCF-7 = details: antiproliferative activity ref 29; cited from earlier work
HEPG-2 = details: antiproliferative activity ref 29; cited from earlier work
MCF-7 cells [9] = details: read-out: IC50 (MCF-7 cells); cytotoxic action ref 32; cited from earlier work
[10] = SEC-bearing mice, 5 mg/kg BW IP, seven doses, mean ± SD n = 6
[11] = SEC-bearing mice, 5 mg/kg BW IP, seven doses, mean ± SD n = 6, 5 mg/kg
[12] = SEC-bearing mice, after treatment

In the case of `O=c1[nH]cc(F)c(=O)[nH]1` [5-FU, reference compound], the “tumor inhibition ratio (TIR%)” value ([1]; SEC-bearing mice, 5 mg/kg BW IP, seven doses) is reported as 65.7% and the tumor volume [1, 10] is reported as 114 mm^3.

With `CC(O)CSc1nnc(-c2cc3ccccc3[nH]2)n1-c1ccc(Cl)cc1` (stereo not drawn) [13b, 4-(4-Chlorophenyl)-3-(2-hydroxyprop-1-ylsulfanyl)-5-(1H-indol-2-yl)-1,2,4-triazole] the IC50 (MCF-7 cells [2]; MCF7, read-out: IC50 (MCF-7)) was 1.07 µM, the cytotoxicity in words (MCF-7 cells [2]) was “potent cytotoxicity” and the IC50 (EGFR) was 0.0624 µM. It also gave an early apoptosis (HepG2 cells [3]) of 23.61%, a late apoptosis (HepG2 cells [3]) of 9.34% and a necrosis-induced cell death (HepG2 cells [3]) of 6.01%. For the same compound, the “necrosis-induced cell death, fold increase” value (HepG2 cells [3]) was 6.1 fold, the “total apoptotic cell death” value (HepG2 cells [3]) was 32.95% and the “total apoptotic cell death, fold increase” value (HepG2 cells [3]) was 34.68 fold. The IC50 (PARP-1) was 0.00124 µM, the early apoptosis (MCF-7 cells [4]) was 10.6% and the late apoptosis (MCF-7 cells [4]) was 16.9%. The necrosis-mediated cell death (MCF-7 cells [4]) was 5.06%, the “necrosis-mediated cell death, fold increase” value (MCF-7 cells [4]) was 4.18 fold and the “total apoptotic cell death” value (MCF-7 cells [4]) was 27.63%. The “total apoptotic cell death, fold vs control” value (MCF-7 cells [4]) was 26 fold, the “cell cycle arrest phase” value (HepG2 cells [5]; HepG2) was “arrested cell division at the S phase” and the “%DIP S” value (HepG2 cells [5]; HepG2, 0.32 μM, 48 h) was 45.21%. For the same compound, the “toxicity to healthy cells” value ([6]; normal cells) was “no toxicity to healthy cells”, the “cell cycle arrest phase” value (MCF-7 cells [7]; MCF-7) was “arrested cell division at the G2/M phase” and the “%DIP G2/M” value (MCF-7 cells [7]; MCF-7, 1.07 μM, 48 h) was 26.4%. For the same compound, the IC50 (HepG2 cells [8]) was 0.32 µM, the “histopathological examination of liver tissues” value ([1]; SEC-bearing mice treated) was “improvement in liver tissues and retained them near normal; also recorded: Mild hydropic degeneration of hepatocytes” and the tumor volume [1, 10] was 129.6 ± 13.6 mm^3. The Hb [1, 11] was 7.29 g/dL, the total protein [1, 11] was 5.6 g/dL and 5.6 ± 0.39 g/dL and the tumor weight [1, 11] was 74.6 mg and 74.6 ± 2.79 mg. The “tumor inhibition ratio (TIR%)” value ([1]; SEC-bearing mice, 5 mg/kg BW IP, seven doses, 5 mg/kg) was 66.7% and 66.7 ± 1.06%, the “ALT” value [1, 12] was 50.6 U/L and the “AST” value [1, 12] was 60.3 U/L. For the same compound, the “WBC” value [1, 12] was 4360 L⁻¹.

In the case of `c1ccc(CSc2nc(-c3cc4ccccc4[nH]3)n[nH]2)cc1` [I, 3-Benzylsulfanyl-5-(1H-indol-2-yl)-2H-1,2,4-triazole], the “IC50 (MCF-7)” value (MCF-7) is given as 4.53 mg/L (≈ 14.8 µM) and the “IC50 (HEPG-2)” value (HEPG-2) is given as 3.58 mg/L (≈ 11.7 µM).

With `OCCSc1nnc(-c2cc3ccccc3[nH]2)n1-c1ccccc1` [12a, 3-(2-Hydroxyeth-1-ylsulfanyl)-5-(1H-indol-2-yl)-4-phenyl-1,2,4-triazole] the IC50 (MCF-7 cells [2]; MCF7, read-out: IC50 (MCF-7)) was 12.1 µM, the IC50 (MCF-7 cells [2]; MCF7, read-out: IC50 range) was 6.21 to 16.3 µM and the cytotoxicity in words (MCF-7 cells [2]) was “moderate activity”. The IC50 (HepG2 cells [8]) was 16.3 µM.

`S=c1[nH]nc(-c2cc3ccccc3[nH]2)n1-c1ccccc1` [3a, 5-(1H-Indol-2-yl)-4-phenyl-1,2,4-triazole-3(4H)-thione] gave an IC50 (HepG2 cells [8]) of 7.39 µM.

In the case of `COc1cccc2c1C(=O)c1c(O)c3c(c(O)c1C2=O)C[C@@](O)(C(=O)CO)C[C@@H]3O[C@H]1C[C@H](N)[C@H](O)[C@H](C)O1` [doxorubicin], the “IC50 (MCF-7)” value (MCF-7) is listed as 4.0 mg/L (≈ 7.36 µM) and the “IC50 (HEPG-2)” value (HEPG-2) is listed as 4.0 mg/L (≈ 7.36 µM).

With `OCCSc1nnc(-c2cc3ccccc3[nH]2)n1-c1ccc(Cl)cc1` [12b, 4-(4-Chlorophenyl)-3-(2-hydroxyeth-1-ylsulfanyl)-5-(1H-indol-2-yl)-1,2,4-triazole] the IC50 (MCF-7 cells [2]; MCF7, read-out: IC50 (MCF-7)) was 2.67 µM, the cytotoxicity in words (MCF-7 cells [2]) was “potent cytotoxicity” and the IC50 (EGFR) was 0.0781 µM. For the same compound, the IC50 (PARP-1) was 0.00213 µM, the inhibition at 100 µM ([6]; read-out: cell inhibition) was 80% and the IC50 (HepG2 cells [8]) was 3.21 µM.

In the case of `CC(O)CSc1nnc(-c2cc3ccccc3[nH]2)n1-c1ccccc1` (stereo not drawn) [13a, 3-(2-Hydroxyprop-1-ylsulfanyl)-5-(1H-indol-2-yl)-4-phenyl-1,2,4-triazole], the IC50 (MCF-7 cells [2]; MCF7, read-out: IC50 (MCF-7)) is reported as 6.21 µM, the IC50 (MCF-7 cells [2]; MCF7, read-out: IC50 range) is reported as 6.21 to 16.3 µM and the cytotoxicity in words (MCF-7 cells [2]) is reported as “moderate activity”. The IC50 (EGFR) was 0.14 µM, the IC50 (PARP-1) was 0.0216 µM and the IC50 (HepG2 cells [8]) was 8.91 µM.

`C#Cc1cccc(Nc2ncnc3cc(OCCOC)c(OCCOC)cc23)c1` [Erlotinib, reference compound] showed an IC50 (MCF-7 cells [2]; MCF7, read-out: IC50 (MCF-7)) of 2.51 µM, an IC50 (HepG2 cells [8]) of 2.91 µM and a total protein [1, 10] of 6.2 ± 0.47 g/dL. The tumor volume [1, 10] was 114.6 ± 12.5 mm^3 and the tumor weight [1, 11] was 69.3 mg and 69.3 ± 2.19 mg.

For `O=C(NNC(=S)Nc1ccccc1)c1cc2ccccc2[nH]1` [2a, 1-(1H-Indol-2-yl-carbonyl)-4-Phenyl-thiosemicarbazide], the IC50 (HepG2 cells [8]) was 12.4 µM.

Compound `S=c1[nH]nc(-c2cc3ccccc3[nH]2)n1-c1ccc(Cl)cc1` [3b, 4-(4-Chlorophenyl)-5-(1H-indol-2-yl)-2H-1,2,4-triazole-3(4H)-thione] has an IC50 (MCF-7 cells [2]; MCF7, read-out: IC50 (MCF-7)) of 14.2 µM and an IC50 (HepG2 cells [8]) of 17.2 µM.

For `CNC(=O)c1cc(Oc2ccc(NC(=O)Nc3ccc(Cl)c(C(F)(F)F)c3)cc2)ccn1` [Sorafenib], the IC50 (MCF-7 cells [9]) is given as 2.13 µM.
